# According to ChEMBL document CHEMBL2390955, “Synthesis of novel strobilurin-pyrimidine derivatives and their antiproliferative activity against human cancer cell lines” (Bioorg Med Chem Lett, 2013):
# Columns and labels:
# [1] = system: A549; experiment: Cytotoxicity against human A549 cells assessed as growth inhibition by SRB assay; format: functional, cell-based
# Summary of the method: (§1)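 A549 growth inhibition measured by sulforhodamine B (SRB) staining, with the IC50 reported as the potency value.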
# [2] = system: HL-60; experiment: Cytotoxicity against human HL60 cells assessed as growth inhibition by MTT assay; format: functional, cell-based
# Summary of the method: (§2)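 Growth inhibition of EC9706, HL60, MCF-7 or SMMC7721 human cancer cells measured by MTT assay, with the IC50 reported as the potency value.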
# [3] = system: SMMC-7721; experiment: Cytotoxicity against human SMMC7721 cells assessed as growth inhibition by MTT assay; format: functional, cell-based; summary of the method: as §2
# [4] = system: MCF7; experiment: Cytotoxicity against human MCF7 cells assessed as growth inhibition by MTT assay; format: functional, cell-based; summary of the method: as §2
# [5] = Cytotoxicity against human EC9706 cells assessed as growth inhibition by MTT assay; format: functional, cell-based; summary of the method: as §2
# [6] = system: HL-60; experiment: Ratio of doxorubicin IC50 to compound IC50 for human HL60 cells; format: functional
# [7] = system: HL-60; experiment: Cytotoxicity against human HL60 cells assessed as growth inhibition; format: functional, cell-based; summary of the method: as §2
# [8] = system: A549; experiment: Cytotoxicity against human A549 cells assessed as growth inhibition; format: functional, cell-based; summary of the method: as §1
compound,measurement,setting,value
CO/C=C(/C(=O)OC)c1ccccc1COc1cc(C(F)(F)F)nc(Nc2ccc(Cl)cc2)n1,IC50,[1],1.3 µM
same,IC50,[2],19 µM
CO/C=C(/C(=O)OC)c1ccccc1COc1cc(C(F)(F)F)nc(Nc2ccc(Cl)cc2F)n1,IC50,[1],1.3 µM
same,IC50,[2],2.7 µM
CO/C=C(/C(=O)OC)c1ccccc1COc1cc(C(F)(F)F)nc(Nc2ccc(F)cc2F)n1,IC50,[1],1 µM
same,IC50,[2],4.8 µM
CO/C=C(/C(=O)OC)c1ccccc1COc1cc(C(F)(F)F)nc(Nc2c(F)cccc2F)n1,IC50,[1],41.4 µM
same,IC50,[2],12.1 µM
CO/C=C(/C(=O)OC)c1ccccc1COc1cc(C(F)(F)F)nc(Nc2ccc(F)c(F)c2F)n1,IC50,[1],1 µM
same,IC50,[2],13.6 µM
CNc1nc(OCc2ccccc2/C(=C\OC)C(=O)OC)cc(C(F)(F)F)n1,IC50,[1],93.7 µM
same,IC50,[2],76.7 µM
CCNc1nc(OCc2ccccc2/C(=C\OC)C(=O)OC)cc(C(F)(F)F)n1,IC50,[1],3.2 µM
same,IC50,[2],0.3 µM
CO/C=C(/C(=O)OC)c1ccccc1COc1cc(C(F)(F)F)nc(N(C)C)n1,IC50,[1],6 µM
same,IC50,[2],11.1 µM
CCN(CC)c1nc(OCc2ccccc2/C(=C\OC)C(=O)OC)cc(C(F)(F)F)n1,IC50,[1],17.9 µM
same,IC50,[2],15 µM
CO/C=C(/C(=O)OC)c1ccccc1COc1cc(C(F)(F)F)nc(NC(C)C)n1,IC50,[1],9.8 µM
same,IC50,[2],3.4 µM
CO/C=C(/C(=O)OC)c1ccccc1COc1cc(C(F)(F)F)nc(NC2CC2)n1,IC50,[1],10 µM
same,IC50,[2],6.5 µM
CO/C=C(/C(=O)OC)c1ccccc1COc1cc(C(F)(F)F)nc(N2CCCCC2)n1,IC50,[1],4.9 µM
same,IC50,[2],51.6 µM
CO/C=C(/C(=O)OC)c1ccccc1COc1nc(Nc2ccccc2)nc(C(F)(F)F)c1C,IC50,[1],7.4 µM
same,IC50,[2],0.7 µM
CO/C=C(/C(=O)OC)c1ccccc1COc1nc(Nc2ccc(Cl)cc2)nc(C(F)(F)F)c1C,IC50,[1],5.5 µM
same,IC50,[2],0.7 µM
CO/C=C(/C(=O)OC)c1ccccc1COc1nc(Nc2ccc(Cl)cc2Cl)nc(C(F)(F)F)c1C,IC50,[3],4.6 µM
same,IC50,[1],0.4 µM
same,IC50,[2],2.9 µM
same,IC50,[4],14.2 µM
same,IC50,[5],0.44 µM
CO/C=C(/C(=O)OC)c1ccccc1COc1nc(Nc2ccc(F)cc2F)nc(C(F)(F)F)c1C,Ratio IC50,[6],24
same,IC50,[1],3.1 µM
same,IC50,[2],0.0034 µM
CO/C=C(/C(=O)OC)c1ccccc1COc1nc(Nc2ccc(F)c(F)c2F)nc(C(F)(F)F)c1C,IC50,[1],5 µM
same,IC50,[2],0.8 µM
CO/C=C(/C(=O)OC)c1ccccc1COc1cc(C(F)(F)F)nc(OC(C)C)n1,IC50,[1],9.8 µM
same,IC50,[2],6.9 µM
CO/C=C(/C(=O)OC)c1ccccc1COc1cc(C(F)(F)F)nc(Nc2ccccc2)n1,IC50,[1],3 µM
same,IC50,[7],3.3 µM
same,IC50,[8],3 µM
same,IC50,[2],3.3 µM
COc1cccc2c1C(=O)c1c(O)c3c(c(O)c1C2=O)C[C@@](O)(C(=O)CO)C[C@@H]3O[C@H]1C[C@H](N)[C@H](O)[C@H](C)O1 [DOXORUBICIN],IC50,[1],0.5 µM
same,IC50,[2],0.082 µM
CO/C=C(/C(=O)OC)c1ccccc1COc1cc(C(F)(F)F)nc(Nc2ccc(Cl)cc2Cl)n1 [SYP-11277],IC50,[1],> 100 µM
same,IC50,[2],> 100 µM
